Compounds with a hit are over-represented: about 1.8% of the library has one in this group of screens.
MBD2 inh – inhibitors of human MBD2 binding to methylated oligonucleotide. Q9UBB5. TR-FRET. inhibition, % at 4.4 µM. 370,000 compounds, 0.31% hits. AID 686964; in the data active means inhibition above about 13%
Target sequence (Q9UBB5 whole entry, looked up): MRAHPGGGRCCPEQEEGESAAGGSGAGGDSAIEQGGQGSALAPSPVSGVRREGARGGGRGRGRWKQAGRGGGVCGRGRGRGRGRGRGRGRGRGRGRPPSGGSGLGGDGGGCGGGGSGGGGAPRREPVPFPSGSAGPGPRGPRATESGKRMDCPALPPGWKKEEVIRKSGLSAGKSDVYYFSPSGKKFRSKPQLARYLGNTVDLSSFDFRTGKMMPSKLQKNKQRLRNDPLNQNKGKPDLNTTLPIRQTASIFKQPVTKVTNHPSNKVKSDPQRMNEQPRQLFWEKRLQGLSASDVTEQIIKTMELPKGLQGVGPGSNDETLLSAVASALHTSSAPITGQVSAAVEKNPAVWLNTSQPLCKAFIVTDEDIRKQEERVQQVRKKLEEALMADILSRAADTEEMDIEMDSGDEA
CASP6 VEID inh – inhibitors of human caspase-6 | 350,000 compounds, 0.53% hits | AID 686996 | inhibition, % at 12.5 µM | P55212 | purified caspase-6, Z-VEID-R110 cleavage fluorescence;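 active means mean inhibition across replicates at least about 35%, with every replicate also reaching that limit, limit read from the data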
UHRF1 binding – blocks human UHRF1 binding to methylated DNA; Q96T88; UHRF1 binding to methylated oligo, TR-FRET; inhibition, % at 4.4 µM; AID 687016; 370,000 compounds, 0.75% hits; in the data active means inhibition above about 21%;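 further: UHRF1 SRA domain binding a hemimethylated CpG hairpin DNA probe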
NSD2 HMT inh – blocks human histone methyltransferase NSD2; O96028; NSD2 peptide methylation, AlphaScreen, 120 min; inhibition, % at 12.5 µM; 310,000 compounds, 0.54% hits; AID 743445; in the data active means inhibition above about 50%
TDP2 absorb – TDP2 (human) inhibition, absorbance primary screen; 370,000 compounds, 0.34% hits; AID 720702; inhibition, % at 12.8 µM; recombinant TDP2, T5PNP hydrolysis, p-nitrophenol absorbance 415 nm;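 active means inhibition above the mean of all tested compounds plus 3 SD, set per campaign, cut at about 25% in these data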
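System – recombinant human TDP2 · Quantity – TDP2 enzyme at 120 nM final · Doses – single concentration, 12.8 µM nominal, with 1% DMSO · Incubation – 2 h at 37 °C · Measured by – epi absorbance of p-nitrophenol freed from T5PNP by hydrolysis · Read-out – % inhibition relative to enzyme-containing and enzyme-free wells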
LEDGF integ inh – blocks HIV-1 LEDGF/p75-dependent DNA integration; TR-FRET IN-LEDGF/p75 DNA integration, Eu/Cy5; inhibition, % at 3.7 µM; 370,000 compounds, 0.64% hits;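 active means inhibition above the screen-wide mean plus 3 SD, cut at about 13% in these data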;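 further: signal is the Cy5 over europium emission ratio at 671 and 618 nm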
Hits are given with their value; - = inactive; . = not tested or not shown.

SMILES | MBD2 inh | CASP6 VEID inh | UHRF1 binding | NSD2 HMT inh | TDP2 absorb | LEDGF integ inh
CCc1ccc(CNCCNC(=O)c2ccco2)cc1 | - | - | - | - | - | -
CN(C)CCNc1ncnc2c1sc1nc(N3CCCC3)c3c(c12)CC(C)(C)OC3 | - | - | 23 | - | - | -
Cc1cc(C)cc(CC(=O)N2CCC2(C)C(=O)NS(=O)(=O)c2cccc(F)c2)c1 (stereo not drawn) | - | - | 21 | - | - | -
O=C(c1ccc(Cl)c(S(=O)(=O)NCc2ccccc2)c1)N1CCN(c2ccccn2)CC1 | . | - | . | - | . | .
O=C(NC1CCN(C(=O)Nc2ccccc2)CC1)C1CCCCC1 | - | . | - | . | - | -
O=C(C[C@H]1C=C[C@H](NC(=O)Nc2ccc(C(F)(F)F)cc2)[C@H](CO)O1)NCCN1CCCC1 | . | - | . | . | . | .
CCCCCc1nnc(NC(=O)c2ccc3nc[nH]c3c2)s1 | - | - | 57.5 | - | - | -
O=C(O)CCC(=O)Nc1sc2c(c1C(=O)Nc1cccc3ccccc13)CCCCC2 | - | . | - | - | - | -
CCOC(=O)N1CCN(C(=O)Cc2ccccc2[N+](=O)[O-])CC1 | - | 35 | - | - | - | -
CCCCOc1[nH]c2nc(-c3ccco3)n(Cc3ccco3)c(=N)c2c1C#N | - | . | - | . | - | 19
O=C(O)/C(=C\c1cccc(O)c1)c1ccc(S(=O)(=O)N2CCCC2)s1 | - | 57.9 | - | - | - | -
CN(C)S(=O)(=O)c1ccc(Cl)c(C(=O)Nc2nc3ccccc3[nH]2)c1 | - | - | 39 | - | - | -
CN(C)C(=O)c1cn(N(C)c2ncc(C(F)(F)F)cc2Cl)c(=O)c2ccccc12 | - | . | - | - | - | -
Cc1cccc(NC(=O)CSc2ccc(-c3ccc4c(c3)OCO4)nn2)c1C | - | . | 27 | - | - | -
CCNc1nc(NCC)nc(N/N=C/c2ccccc2)n1 | - | - | - | - | - | -
Cc1ccc(CN(C)C(=O)COC(=O)CSc2ccc([N+](=O)[O-])cc2)cc1 | - | - | - | - | - | -
CCOc1ccc(/C=C2\SC(=S)N(CC(=O)N(CCO)C(C)(C)C)C2=O)cc1 | - | - | 35 | - | - | -
CCN(CC)c1ccc(N=Cc2ccccc2[N+](=O)[O-])cc1 | - | - | - | . | - | 15
C[C@H](CO)N1C[C@H](C)[C@H](CN(C)C(=O)Nc2cc(F)ccc2F)Oc2ncc(-c3cccc(F)c3)cc2C1=O | . | - | . | . | . | .
O=C1CN(C(=O)COC(=O)c2ccc([N+](=O)[O-])o2)c2ccccc2N1 | - | 39 | - | - | - | -
CCC(CC)C(=O)Nc1cccc(C(=O)Nc2nnc(C)s2)c1 | - | - | 23 | - | - | -
C[C@H]1CN([C@@H](C)CO)C(=O)Cc2cc(NC(=O)CCCCCC(=O)Nc3ccccc3N)ccc2O[C@H]1CN(C)Cc1ccncc1 | . | - | . | . | . | .
Cc1noc(C)c1S(=O)(=O)Nc1cccc2c1O[C@H](CN(C)S(=O)(=O)c1cccs1)[C@H](C)CN([C@@H](C)CO)C2=O | . | - | . | . | . | .
Cc1ccc(S(=O)(=O)n2c(C)nc3ccccc32)cc1 | - | 41 | - | - | - | -
O=S(=O)(N1CCCCC1)n1c(Cc2ccccc2)nc2ccccc21 | - | . | 35 | - | - | -
SMILES | MBD2 inh | CASP6 VEID inh | UHRF1 binding | NSD2 HMT inh | TDP2 absorb | LEDGF integ inh
CC(C)OCCOc1ccc2oc(-c3ccco3)cc(=O)c2c1 | - | 35 | - | - | - | -
COc1cccc(-c2nn(-c3ccccc3)cc2CO)c1 | - | . | - | - | - | -
CCc1ccc(CN(Cc2cccnc2)C(=O)/C=C/c2ccc(OC)cc2)cc1 | - | 98 | - | - | - | -
C[C@@H]1CN([C@@H](C)CO)C(=O)c2cccc(NC(=O)C3CCOCC3)c2O[C@@H]1CN(C)Cc1ccc(C(=O)Nc2ccccc2N)cc1 | . | - | . | . | . | .
COCCOc1ccc(C(F)(F)F)cc1NC(=O)c1ccc(C)cc1 | - | . | - | - | - | -
S=C(Nc1ccc(Cl)cc1)NN1CCOCC1 | - | - | 30.4 | - | - | -
COC(=O)CC1NCCc2cc(OC)c(OC)cc21 (stereo not drawn) | - | - | 33 | - | - | -
COc1ccc(-n2c(C)cc(/C=C/c3nc(O)c([N+](=O)[O-])c(=O)[nH]3)c2C)cc1 | - | 62.1 | - | - | - | -
Cc1cc(N2CCCC2)ccc1NC(=O)CN1C(=O)NC2(CCCCC2)C1=O | - | 39.2 | - | - | - | -
CCNC(=O)N1c2ccc(OCC)cc2C(C)=CC1(C)C | - | . | - | - | - | -
C[C@]12CCC(=O)C=C1CC[C@@H]1[C@@H]2CC[C@@]2(C)[C@H]1CC[C@]2(O)C(=O)CO | - | - | - | . | - | -
O=C(c1cccnc1)N1C[C@@H]2[C@H](c3ccccc31)[C@@H](CO)N2C(=O)Nc1ccccc1 | . | - | . | . | . | .
CCCNC(=O)N1[C@H](CO)[C@H](c2ccccc2)[C@H]1CNC(=O)C1CCC1 | . | - | . | . | . | .
CCOC(=O)c1c(-c2ccc(Cl)cc2)csc1/N=C/C1C(=O)CC(C)(C)CC1=O | . | . | . | - | . | .
O=C(O)c1cccc(NC2=C(n3nnc4ccccc43)C(=O)c3ccccc3C2=O)c1 | - | 81.8 | - | . | - | -
CCc1sc(C(=O)NCCc2ccc(S(N)(=O)=O)cc2)cc1Br | - | - | 21 | - | - | -
C[C@H](CO)N1C[C@H](C)[C@@H](CN(C)Cc2ccc(C(=O)O)cc2)Oc2ccc(NC(=O)Nc3ccc4c(c3)OCO4)cc2CC1=O | . | - | . | . | . | .
CCCc1nc2c3ccccc3ccn2c1Cc1cccc(Cl)c1 | - | - | 24 | . | - | -
COC(=O)C1=NNC2C(=O)N(C3CCCCC3)C(=O)C12 (stereo not drawn) | - | - | 26 | - | - | -
CC(C)CC#Cc1ccc2c(c1)O[C@H](CN(C)C(=O)c1cccc(F)c1)[C@@H](C)CN([C@@H](C)CO)S2(=O)=O | . | - | . | . | . | .
CC(C)C[C@@H](CN1CCC[C@@H]1CN1C(=O)C(=O)NC[C@@H]1Cc1ccccc1)N1C[C@H](Cc2ccccc2)N(CC2CCCCC2)C(=O)C1=O | - | - | 54.3 | . | - | -
C[C@@H]1CN([C@H](C)CO)C(=O)CCCn2cc(nn2)CO[C@H]1CN(C)C(=O)CCCN(C)C | . | - | . | . | . | .
CC(C)(O)c1cn([C@@H]2C[C@@H]3O[C@@H](CO)CC[C@@H]3O[C@@H]2CCc2ccc(-c3ccncc3)cc2)nn1 | . | 52 | . | . | . | .
Cc1ccc(C)c(NC(=O)CN(C)S(=O)(=O)c2cccc3cccnc23)c1 | - | - | 27 | - | - | -
CCCNC(=O)N(C)C[C@@H]1Oc2cc(C#CC3CC3)ccc2S(=O)(=O)N([C@@H](C)CO)C[C@H]1C | . | - | . | . | . | .
COc1ccc(Cl)cc1NS(=O)(=O)c1cn(C)nc1C | - | - | - | - | - | -
